Experiment [1] is described as follows: inhibitors of TNFa-induced NFkB p65 translocation, primary screen, imaging, HUVEC, MLSMR starter and 10KST1 sets (AID 438;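 active = inhibition above 20% together with a positive visual image hit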;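 also: compound added about 3h40 before a 20 min TNFalpha stimulation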;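 as to inhibition: signal is the nuclear over cytoplasmic p65 intensity ratio per well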). To be noted: HUVEC TNFa-induced p65 nuclear translocation; cell count: measured here: nuclei count (cytotoxicity indicator), at 2.08 µM; inhibition: at 2 µM, stronger effect = higher value, 0% TNFa-plus-vehicle, 100% no-TNFa wells.
The nature of experiment [2]: endothelial E-selectin expression blockers – imaging, HUVEC, immunofluorescence, MLSMR starter and 10KST1 sets, primary screen (AID 487).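 As to inhibition: signal is fraction of cell area covered by stained E-selectin grains.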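 As to nuclei count: 100% = median nuclei count of all wells on the same plate.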 The following applies: HUVEC TNFalpha-induced E-selectin immunofluorescence imaging, at 2 µM; inhibition: stronger effect = higher value; nuclei count: measured here: cell number, toxicity.
Experiment [3] is described as follows: Primary imaging screen for DUSP6 inhibitors that restore phospho-Erk in transfected HeLa cells, chemical complementation (AID 609;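 active = compounds giving at least 50% inhibition in the cell-based MKP-3 phosphatase rescue imaging test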;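 as to inhibition: phospho-Erk level distribution per well compared with pooled transfected vehicle control wells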). The following applies: HeLa MKP-3 transfected, phospho-Erk imaging KS statistic, at 10 µM, cells stimulated with TPA for 15 min.
Experiment [4] concerns the target Dual specificity protein phosphatase 6 (Homo sapiens) (UniProt Q16828). The experiment is described as above. The following applies: HeLa MKP-3 transfected, phospho-Erk imaging KS statistic; at 10 µM; stronger effect = higher value; cells stimulated with TPA for 15 min.
For experiment [5], the target named is Voltage-gated potassium channel subunit beta-2 (Rattus norvegicus) (UniProt P62483). The experiment is described as follows: inhibitors of rat Kvbeta2 reductase activity – biochemical, NADPH fluorescence, primary screen (AID 622;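 active = fluorescence slope higher than the sample average by over 3 SD, cut at about -0.22 in these data, passing the limit was not always enough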;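 also: slope of raw intensity against log time taken from 70 to 1610 s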). To be noted: recombinant KvBeta, 4-cyanobenzaldehyde reduction, at 10 µM, stronger effect = higher value.
Sequence of Voltage-gated potassium channel subunit beta-2 (Rattus norvegicus) (P62483 whole entry, looked up): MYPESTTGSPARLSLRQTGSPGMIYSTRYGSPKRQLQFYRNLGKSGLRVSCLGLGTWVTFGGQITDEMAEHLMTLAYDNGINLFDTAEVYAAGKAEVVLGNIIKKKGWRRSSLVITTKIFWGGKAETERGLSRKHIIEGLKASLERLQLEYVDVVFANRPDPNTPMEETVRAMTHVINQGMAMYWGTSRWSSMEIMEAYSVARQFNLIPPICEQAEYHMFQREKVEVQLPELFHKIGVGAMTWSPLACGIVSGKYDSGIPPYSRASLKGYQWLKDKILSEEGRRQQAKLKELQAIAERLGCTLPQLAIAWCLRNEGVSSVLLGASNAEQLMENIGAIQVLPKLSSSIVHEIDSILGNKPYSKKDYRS
Experiment [6] shares this target. The experiment is described as follows: enhancers of rat Kvbeta2 NADPH turnover – biochemical, NADPH fluorescence, primary screen (AID 623;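 active = NADPH fluorescence slope more negative than the mean of all samples by about 3 SD, 99.7% confidence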;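 also: fluorescence intensity change per second fitted from 20 to 320 s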). To be noted: Recombinant KvBeta, NADPH fluorescence decrease slope, 10 min; at 10 µM; stronger effect = lower value.
Experiment [7] deals with Alpha-2C adrenergic receptor (Homo sapiens) (UniProt P18825). The experiment is described as follows: compounds altering alpha2C-coupled GIRK flux – cell-based, HEK293 alpha2C/GIRK1/2, thallium flux, primary screen (AID 624;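 active = fluorescence slope after compound addition differing from the mean of all screened samples at 99.7% confidence, in either direction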;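 also: slope of fluorescence ratio to pre-addition baseline per second over 15 to 24 s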). The following applies: thallium flux BTC fluorescence, at 10 µM, actives lie on both sides.
Sequence of Alpha-2C adrenergic receptor (Homo sapiens) (P18825 whole entry, looked up): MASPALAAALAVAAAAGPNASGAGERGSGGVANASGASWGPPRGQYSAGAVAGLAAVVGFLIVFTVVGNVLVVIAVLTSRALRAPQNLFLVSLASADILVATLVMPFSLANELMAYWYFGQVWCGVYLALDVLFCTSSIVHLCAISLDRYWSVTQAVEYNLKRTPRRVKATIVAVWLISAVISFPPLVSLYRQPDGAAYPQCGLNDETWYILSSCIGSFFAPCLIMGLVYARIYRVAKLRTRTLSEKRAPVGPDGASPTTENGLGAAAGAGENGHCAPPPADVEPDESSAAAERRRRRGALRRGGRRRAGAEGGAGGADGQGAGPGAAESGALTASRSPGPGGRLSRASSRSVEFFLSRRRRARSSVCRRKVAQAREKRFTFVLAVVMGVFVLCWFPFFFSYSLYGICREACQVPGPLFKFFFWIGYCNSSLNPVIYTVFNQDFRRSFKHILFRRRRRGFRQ
Experiment [8] is described as follows: inhibitors of larval lipid processing in zebrafish, primary screen, whole organism, PED6 fluorescence, gall bladder and intestine (AID 686;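 active = a full or partial loss of lipid-probe fluorescence in the fish gall bladder, intestine or both, judged by eye; inactive = no fluorescence loss, or compound toxic to the fish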;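 also: larvae 5 to 7 days old with five fish per well; signal comes from phospholipase A2 cleavage of quenched PED6 carried via bile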). The following applies: Zebrafish larvae PED6 lipid processing, fluorescence scoring; screened at 20 µM (by protocol). In a few lines: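 System: live zebrafish larvae aged 5-7 days, whole organism; measure: graded gall bladder and intestinal fluorescence inhibition per well; incubation: overnight exposure; reagent: ingested quenched lipid PED6 at 100 nM; signal: By-eye fluorescence microscopy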

A short description of experiment [9]: loss of swimming-algae plug formation – whole organism, Chlamydomonas reinhardtii, WT vs cilia-less mutant, absorbance, 96-well, primary screen (AID 463189;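 active = inhibition at or above 50% relative to wild type and mutant plate controls; inactive = inhibition below 50%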;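 also: 0% = wild type cc124 cells in DMSO and 100% = ciliumless bld1 mutant cells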). The following applies: Chlamydomonas reinhardtii gravitaxis, OD600 absorbance, 2 days; at 10 µM; stronger effect = higher value.
Setting [10] is: measured here: cell density z-score.
[11] abbreviates: measured here: nuclear c-Myc green intensity z-score.
Setting [12] is: measured here: nuclear pErk red intensity z-score, stronger effect = higher value.

The text below walks through data of PubChem BioAssay.

Calls of active or inactive are those of the source.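 The calls were made as follows, unless noted: active = visually confirmed hit in the image check and inhibition above 20%; inconclusive = visually confirmed hit but inhibition not above 20%; inactive = no visual hit in the image check.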

Sequence of Dual specificity protein phosphatase 6 (Homo sapiens) (Q16828 whole entry, looked up): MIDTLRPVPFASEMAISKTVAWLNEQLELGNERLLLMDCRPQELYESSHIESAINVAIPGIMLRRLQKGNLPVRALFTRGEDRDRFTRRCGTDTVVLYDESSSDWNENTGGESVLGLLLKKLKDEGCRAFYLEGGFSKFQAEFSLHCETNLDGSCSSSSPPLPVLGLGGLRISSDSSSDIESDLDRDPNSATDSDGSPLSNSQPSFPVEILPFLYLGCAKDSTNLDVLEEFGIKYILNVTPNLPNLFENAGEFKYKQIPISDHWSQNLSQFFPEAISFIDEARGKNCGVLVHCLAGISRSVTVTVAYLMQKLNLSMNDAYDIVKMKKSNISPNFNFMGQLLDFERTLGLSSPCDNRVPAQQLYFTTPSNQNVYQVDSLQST

For the molecule `CCOc1cccc(-c2nn3c(-c4ccco4)nnc3s2)c1`, in experiment [1], the cell count came out at 591. Besides, the inhibition in [1] was -18.9% (inactive); in experiment [2], -310% (inactive); in experiment [4], -4.27% (inactive); in experiment [9] it was 17.2% (inactive). The same molecule came in with a nuclei count in experiment [2] of 153%. Besides, the figures for the z-score in experiment [3] (setting [10]), in [3] (setting [11]) and in [3] (setting [12]) were -0.574, -0.476 and -0.496, respectively. Also, the fluorescence slope in [5] is -0.409 (inactive). Also, in experiment [6], the NADPH fluorescence slope is -0.00014 (inactive). Further, the slope in experiment [7] was 0.00461 (inactive). In addition, the call in experiment [8] was inactive.

Turning to `CCC1(C)Cc2ccccc2-c2nc(NCCO)n(-c3ccccc3)c(=O)c21` (centres undefined), the cell count in experiment [1] came out at 467. The inhibition was 0.9% (inactive) in experiment [1], -104% (inactive) in [2], -14% (inactive) in experiment [4] and -9.34% (inactive) in experiment [9]. In experiment [2], this molecule had a nuclei count of 137%. The figures for the z-score in experiment [3] (setting [10]), in experiment [3] (setting [11]) and in [3] (setting [12]) were -0.977, 0.92 and 0.687, respectively. Also, the fluorescence slope in experiment [5] was -0.0137 (active). Besides, the NADPH fluorescence slope in experiment [6] is 6.5e-06 (inactive). Further, the slope in experiment [7] is 0.00569 (inactive). The molecule was called inactive in [8].

As for `O=C1C(=O)N(CCN2CCOCC2)C(c2ccccn2)/C1=C(/O)c1ccc(F)cc1` (centres undefined), the cell count in experiment [1] was 368. For the same molecule, the inhibition in [1] is -5.8% (inactive); in [2], -3.3% (inactive); in [4], 3.66% (inactive); in [9], 38.7% (inactive). In experiment [2], this molecule returned a nuclei count of 124%. In addition, the z-score was -0.169 in [3] (setting [10]), 0.443 in [3] (setting [11]) and -0.876 in [3] (setting [12]). Besides, the fluorescence slope in experiment [5] is -0.392 (inactive). In addition, the NADPH fluorescence slope in experiment [6] was -5.6e-05 (inactive). Further, the slope in [7] is 0.00569 (inactive). The molecule was called inactive in [8].

With `CC(C)(C)c1cccc(/C=N/O)c1O`, the cell count in experiment [1] came to 519. Also, the inhibition in [1] is -19.1% (inactive); in [2] it was -214% (inactive); in experiment [4], 7.93% (inactive); in experiment [9], 9.58% (inactive). Further, the nuclei count in experiment [2] amounted to 140%. The z-score in [3] (setting [10]) was 2.16; in experiment [3] (setting [11]), -0.74; in experiment [3] (setting [12]), -1.64. Further, the fluorescence slope in experiment [5] was -0.526 (inactive). Further, the NADPH fluorescence slope in experiment [6] was -2.2e-05 (inactive). In experiment [7], the slope was 0.00592 (inactive). Further, in [8], the molecule was classed as inactive.

Consider `CCOC(=O)C1CCN(c2nc3ccccc3nc2C(C#N)C(=O)NCCc2ccccc2)CC1` (centres undefined), for which the cell count in experiment [1] was determined as 441. The inhibition in experiment [1] was 3.4% (inactive); in experiment [2], -167% (inactive); in experiment [4], 13.2% (inactive); in experiment [9], 13.3% (inactive). The molecule also registered a nuclei count in [2] of 184%. The values for the z-score in [3] (setting [10]), in experiment [3] (setting [11]) and in experiment [3] (setting [12]) were 0.0297, 0.625 and -0.588, respectively. Further, the fluorescence slope in experiment [5] is -0.426 (inactive). In addition, the NADPH fluorescence slope in experiment [6] is -6.6e-05 (inactive). Moreover, the slope in experiment [7] was 0.00158 (inactive). Further, in [8], the outcome was inactive.

Turning to `O=S(=O)(O)c1nc2ccccc2n1Cc1ccc(Cl)cc1Cl`, the cell count in experiment [1] worked out at 405. In addition, the inhibition in experiment [1] is -4.7% (inactive); in [2] it was -102% (inactive); in experiment [4], 20.8% (inactive); in [9], 27.2% (inactive). Also, the nuclei count in experiment [2] worked out at 149%. The figures for the z-score in experiment [3] (setting [10]), in experiment [3] (setting [11]) and in experiment [3] (setting [12]) were -0.945, 0.195 and -1.66, respectively. Also, the fluorescence slope in experiment [5] is -0.337 (inactive). In addition, the NADPH fluorescence slope in [6] is -1.5e-05 (inactive). Also, the slope in experiment [7] was 0.00557 (inactive). In addition, the outcome in experiment [8] was inactive.

As to `CCCc1cc(-n2ccnc2C)n2c(nc3ccccc32)c1C#N`, the cell count in experiment [1] was 536. Further, the inhibition was -42.1% (inactive) in experiment [1], -109% (inactive) in [2], -15% (inactive) in experiment [4] and 4.33% (inactive) in [9]. The molecule further displayed a nuclei count in [2] of 153%. The z-score in [3] (setting [10]) was -0.822; in [3] (setting [11]) it was -0.981; in [3] (setting [12]), 0.35. Moreover, in experiment [5], the fluorescence slope is -0.415 (inactive). Also, the NADPH fluorescence slope in experiment [6] is -3.2e-05 (inactive). Further, the slope in experiment [7] is 0.00567 (inactive). Also, the call in [8] was inactive.

Turning to `CC1(C)Cc2c(C#N)c(N3CCOCC3)nc(-c3ccccc3)c2CO1`, in experiment [1], the cell count worked out at 600. Further, the inhibition in [1] was -14.3% (inactive); in experiment [2] it was -25.8% (inactive); in [4], 3.66% (inactive); in experiment [9], -17.1% (inactive). In experiment [2], the nuclei count is 109%. In addition, the values for the z-score in experiment [3] (setting [10]), in experiment [3] (setting [11]) and in experiment [3] (setting [12]) were -0.0371, -0.989 and 0.333, respectively. For the same molecule, the fluorescence slope in [5] was -0.424 (inactive). The NADPH fluorescence slope in experiment [6] was -7.6e-05 (inactive). In experiment [7], the slope was 0.0042 (inactive). The call in experiment [8] was inactive.

For the molecule `Cn1c(OCc2cccnc2)nc2c1c(=O)n(Cc1ccc(Cl)cc1)c(=O)n2C`, in [1], the cell count worked out at 653. The inhibition in [1] was -7.1% (inactive); in experiment [2], 6.1% (inactive); in experiment [4], 2.46% (inactive); in [9], 66.4% (active). The nuclei count in experiment [2] came out at 156%. Moreover, the z-score in experiment [3] (setting [10]) was -0.404; in experiment [3] (setting [11]) it was 0.0478; in experiment [3] (setting [12]), 1.27. Further, the fluorescence slope in [5] was -0.505 (inactive). In addition, in experiment [6], the NADPH fluorescence slope was -9.6e-05 (inactive). Also, the slope in experiment [7] is 0.00416 (inactive). In experiment [8], the molecule was classed as inactive.

For the molecule `CCOc1ccc(CCNC(=O)C(O)c2ccccc2)cc1` (centres undefined), the cell count in experiment [1] was found to be 632. Further, the inhibition in experiment [1] is -0.6% (inactive); in experiment [2], 18.6% (inactive); in experiment [4], 5.57% (inactive); in experiment [9], 25.5% (inactive). The same molecule gave a nuclei count in experiment [2] of 150%. The z-score is -1.06 in experiment [3] (setting [10]), 0.643 in experiment [3] (setting [11]) and -0.425 in experiment [3] (setting [12]). For the same molecule, in experiment [5], the fluorescence slope is -0.517 (inactive). For the same molecule, the NADPH fluorescence slope in experiment [6] was -4.4e-05 (inactive). In addition, in experiment [7], the slope was 0.0068 (inactive). Also, the molecule was classed as inactive in experiment [8].

For `C=CCOn1c(=O)c(-c2cc3ccccc3o2)[n+]([O-])c2ccccc21`, in [1], the cell count amounted to 536. Moreover, the inhibition is -1.4% (inactive) in experiment [1], -41.6% (inactive) in experiment [2], -8.76% (inactive) in experiment [4] and 18.3% (inactive) in experiment [9]. Also, the nuclei count in experiment [2] was determined as 144%. The z-score was -0.342 in [3] (setting [10]), 0.414 in experiment [3] (setting [11]) and -0.0488 in experiment [3] (setting [12]). For the same molecule, the fluorescence slope in experiment [5] was -0.123 (inactive). In experiment [6], the NADPH fluorescence slope was 1.7e-05 (inactive). For the same molecule, the slope in experiment [7] was 0.00548 (inactive). Also, in [8], the result was inactive.

Turning to `Cc1ccc(CC2CC(=O)N(c3ccc4c(c3)OCCO4)C2=O)cc1` (centres undefined), in [1], the cell count stood at 482. The inhibition in [1] was -11% (inactive); in experiment [2], -17.8% (inactive); in experiment [4], 15.1% (inactive); in experiment [9], 25.7% (inactive). Further, in experiment [2], the nuclei count was determined as 129%. In addition, the z-score in experiment [3] (setting [10]) was 1.49; in [3] (setting [11]), -1.24; in experiment [3] (setting [12]), 0.443. In addition, the fluorescence slope in experiment [5] is -0.513 (inactive). For the same molecule, in [6], the NADPH fluorescence slope was -0.000111 (inactive). Besides, in experiment [7], the slope is 0.00446 (inactive). For the same molecule, the result in experiment [8] was inactive.

Consider `COc1ccc2oc(=O)c(-c3nc(C)cs3)cc2c1`, for which, in [1], the cell count came out at 523. Further, the inhibition in [1] was -9.3% (inactive); in experiment [2], -79.5% (inactive); in [4] it was -2.07% (inactive); in [9], 26.4% (inactive). In experiment [2], this molecule gave a nuclei count of 135%. Besides, the z-score in experiment [3] (setting [10]) was -0.969; in experiment [3] (setting [11]), 0.963; in [3] (setting [12]), 1.41. Moreover, the fluorescence slope in [5] was -0.302 (inactive). In addition, the NADPH fluorescence slope in experiment [6] is -3.5e-05 (inactive). The slope in experiment [7] was 0.00534 (inactive). In experiment [8], the call was inactive.

As a reminder, the inhibition is the drop in the measured response relative to a control, in per cent.
